# Bioassay records: PubChem BioAssay, Johns Hopkins Ion Channel Center
# Most compounds without a hit are left out; they make up all but 2.3% or so of the library.
# TRPC4 PAM = allosterically enhances the mouse TRPC4 cation channel; AID 2227; HEK293 TRPC4beta/mu-opioid, DAMGO EC20, Fluo-4 Ca2+ flux; active compounds read high; 310,000 compounds, 0.42% hits; Q9QUQ5; B-score at 10 µM;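 active = B-score of calcium response area above 5 SD of library B-scores, with initial fluorescence ratio within 5 SD of library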;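 note: B-score of integrated fluorescence ratio over time as area under calcium response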
# Target sequence (Q9QUQ5 whole entry, looked up): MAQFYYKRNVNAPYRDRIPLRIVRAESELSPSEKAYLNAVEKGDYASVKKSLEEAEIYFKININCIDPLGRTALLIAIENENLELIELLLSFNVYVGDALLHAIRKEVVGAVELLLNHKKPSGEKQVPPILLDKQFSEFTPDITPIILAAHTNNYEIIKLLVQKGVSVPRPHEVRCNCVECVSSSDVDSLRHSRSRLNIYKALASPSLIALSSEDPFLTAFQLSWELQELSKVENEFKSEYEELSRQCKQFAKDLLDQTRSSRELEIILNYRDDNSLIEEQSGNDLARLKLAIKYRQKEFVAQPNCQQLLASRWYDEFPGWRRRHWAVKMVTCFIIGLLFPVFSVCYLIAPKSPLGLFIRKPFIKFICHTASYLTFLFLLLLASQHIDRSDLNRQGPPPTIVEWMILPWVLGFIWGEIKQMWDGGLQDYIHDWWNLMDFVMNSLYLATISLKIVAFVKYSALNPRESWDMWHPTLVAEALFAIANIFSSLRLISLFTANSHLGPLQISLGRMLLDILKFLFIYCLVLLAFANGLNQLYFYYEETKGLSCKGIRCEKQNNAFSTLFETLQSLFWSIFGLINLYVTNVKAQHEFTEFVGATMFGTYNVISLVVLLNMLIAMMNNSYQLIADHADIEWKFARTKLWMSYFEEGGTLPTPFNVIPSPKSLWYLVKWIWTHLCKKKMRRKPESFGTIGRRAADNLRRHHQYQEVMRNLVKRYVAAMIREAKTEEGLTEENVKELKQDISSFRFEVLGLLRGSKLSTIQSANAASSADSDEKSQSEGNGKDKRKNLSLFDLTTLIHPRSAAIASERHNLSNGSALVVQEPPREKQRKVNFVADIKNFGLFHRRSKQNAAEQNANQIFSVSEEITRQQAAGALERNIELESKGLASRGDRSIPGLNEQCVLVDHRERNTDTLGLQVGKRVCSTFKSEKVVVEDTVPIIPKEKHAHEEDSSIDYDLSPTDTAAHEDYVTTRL
# TRPC6 inhibitor = blocks the mouse TRPC6 cation channel; HEK293-TRPC6, membrane potential dye, ACh-evoked depolarization; active compounds read low; B-score at 10 µM; 310,000 compounds, 1.1% hits; Q61143;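 active = B-score under library mean minus 3 SD, initial fluorescence not abnormally high, positive integrated signal ratio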;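 note: B-score derived from integrated fluorescence ratio over the kinetic read; more negative B-score means stronger inhibition of depolarization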
# TRPC4 agonist = opens the mouse TRPC4 cation channel | Q9QUQ5 | HEK293 TRPC4beta/mu-opioid, Fluo4 calcium fluorescence; active compounds read high | B-score at 10 µM | 310,000 compounds, 0.49% hits;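 active = B-score above 5 SD of library B-scores, and initial fluorescence ratio not above library mean plus 5 SD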;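 note: positive B-score marks a calcium rise read as TRPC4 activation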
#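 Assay system: HEK293 stable line with TRPC4beta plus mu-opioid receptor. Times: dye 45 min RT, read 110 s. Measured by: kinetic Fluo4 calcium fluorescence. Measure: B score of integrated ratio. Controls: assay buffer as low control, maximal DAMGO as high control.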
# TRPC4 inh = blocks the mouse TRPC4 cation channel; HEK293 TRPC4beta/mu-opioid, DAMGO-evoked Fluo4 calcium flux; active compounds read low; B-score at 10 µM; 300,000 compounds, 0.39% hits; AID 2247;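 active = B-score over 3 SD under the library average, no early fluorescence shift, positive overall ratio signal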
#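 System: stable TRPC4beta/mu-opioid receptor HEK293 cells; Dosing: single-point compound dosing; Measured by: Fluo4 Ca2+ flux fluorescence; Read-out basis: per-well B score of integrated baseline-normalized Fluo4 ratio.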
# TRPC6 activator = activates the mouse TRPC6 cation channel; Q61143; HEK293-TRPC6 membrane potential dye fluorescence; active compounds read high; B-score at 10 µM; 310,000 compounds, 0.13% hits; AID 2550;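 active = B-score of the integrated fluorescence ratio above library mean plus 3 SD, and starting fluorescence ratio within library mean plus 5 SD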;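 note: higher score means more depolarization so channel activation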
# TRPC4 sel inh 2 = second check of whether TRPC6 inhibitors also affect mouse TRPC4. inhibition, % at 10 µM. HEK293 TRPC4/MOR, membrane potential dye fluorescence; channel activated by saturating DAMGO dose. AID 2776. 920 compounds, 42% hits. shares compounds with TRPC6 inhibitor;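 active = compounds whose fluorescence signal differed from control wells by over 3 SD, either direction, in both duplicate plates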
# TRPC4 spec = mouse TRPC4 off-target activity of TRPC6 inhibitors; shares compounds with TRPC6 inhibitor; HEK293 TRPC4/mu-opioid, membrane potential fluorescence; activity change, negative = inhibition, % at 10 µM; 920 compounds, 61% hits; AID 2777;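 active = rise or fall in signal beyond 3 SD of buffer-only wells in both replicate plates, either sign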;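 note: integrated kinetic ratio of fluorescence range over baseline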
# HEK293 MPD ctr 2-1 = parental HEK293 nonspecific activity of TRPC6 inhibitors, second screen. signal change vs control, % at 10 µM. parental HEK293 membrane potential dye fluorescence; maximal acetylcholine challenge after compound addition. shares compounds with TRPC6 inhibitor. 920 compounds, 31% hits;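 active = membrane potential signal moving either way by over 3 SD of the maximum-effect control, in both duplicate plates, meaning non-specific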
# HEK293 MPD ctr-1 = counter-screen for TRPC6 inhibitors: effect in parental HEK293 cells. shares compounds with TRPC6 inhibitor. parental HEK293 membrane potential dye fluorescence. membrane potential signal change, % at 10 µM. 920 compounds, 60% hits;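 active = membrane potential signal shifting up or down by more than 3 SD of buffer-only wells, on both duplicate plates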
# HEK293 MPD ctr-2 = counter-screen for TRPC6 modulators: effect in parental HEK293 cells; 2,400 compounds, 51% hits; membrane potential signal change, % at 10 µM; shares compounds with TRPC6 inhibitor; membrane potential dye fluorescence;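 active = membrane potential signal moves up or down beyond 5 SD from buffer-only wells, on both duplicate plates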
# HEK293 MPD ctr 2-2 = parental HEK293 nonspecific activity of TRPC6 modulators, second screen; inhibition, % at 10 µM; shares compounds with TRPC6 inhibitor; AID 488926; 2,400 compounds, 14% hits; membrane potential dye fluorescence; after compound, maximal acetylcholine stimulation;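 active = membrane potential signal drops by more than 5 SD from the mean control signal, in both duplicate plates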;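 note: plate controls were acetylcholine ECmax control wells for no effect and buffer only wells for full effect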
# TRPC4 ctr mod = tests whether TRPC6 modulators also affect mouse TRPC4 | 2,400 compounds, 69% hits | shares compounds with TRPC6 inhibitor | HEK293 TRPC4/mu-opioid, membrane potential fluorescence | AID 488927 | percent change from control (negative = decrease, positive = increase), % at 10 µM;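 active = membrane potential signal moved up or down beyond 5 SD of buffer control wells, in both duplicate plates, actives on both sides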;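 note: plate controls were assay buffer wells for no effect and DAMGO maximal-effect wells for full effect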
# TRPC4/MOR inh 2 = mouse TRPC4 off-target activity of TRPC6 modulators, second screen. HEK293 TRPC4/mu-opioid, membrane potential dye fluorescence; stimulated with maximal-effect DAMGO. shares compounds with TRPC6 inhibitor. inhibition, % at 10 µM. AID 488928. 2,400 compounds, 55% hits;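 active = drop in membrane potential signal beyond 5 SD of the control wells in both duplicate plates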;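 note: TRPC4 counter screen for TRPC6 hits run under conditions tuned for TRPC6 not TRPC4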
# TRPC6 inh conf = confirmation of mouse TRPC6 inhibitors; 3,300 compounds, 43% hits; HEK293-TRPC6, membrane potential dye, ACh-evoked depolarization; AID 488960; inhibition, % at 10 µM; shares compounds with TRPC6 inhibitor;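 active = fluorescence ratio falls more than 5 SD below the full-stimulation control mean, in both duplicate runs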;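 note: integrated fluorescence ratio of peak minus minimum over baseline after agonist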
# TRPC6 act conf = confirmation of mouse TRPC6 activators; shares compounds with TRPC6 inhibitor; HEK293-TRPC6 membrane potential dye fluorescence, FDSS; activation, % at 10 µM; 2,800 compounds, 11% hits;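 active = ratio signal rise beyond 5 SD above unstimulated control wells' mean, seen in both duplicate runs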;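 note: plate controls were buffer EC0 wells for no effect and acetylcholine ECmax response for full effect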
# Numbers without * were called inactive; i = inactive; / = no result shown.
SMILES,TRPC4 PAM,TRPC6 inhibitor,TRPC4 agonist,TRPC4 inh,TRPC6 activator,TRPC6 inh conf,TRPC6 act conf,others
CCOC(=O)C1CCCN(CCC(C)c2ccccc2)C1 (stereo not drawn),i,i,i,i,i,/,/,
Cc1nn(-c2ccccc2)nc1CNC(=O)c1ncoc1-c1ccccc1,i,i,i,i,i,/,/,
CCOC(=O)C(CC)n1cnc2c(nnn2-c2cccc(OC)c2)c1=O (stereo not drawn),i,i,i,i,i,/,/,
O=C(NC(=S)NC1C2CC3CC(C2)CC1C3)C12CC3CC(CC(C3)C1)C2 (stereo not drawn),i,-8.01*,i,i,i,i,i,TRPC4 sel inh 2=i;TRPC4 spec=i;HEK293 MPD ctr 2-1=i;HEK293 MPD ctr-1=i
Cc1nnsc1C(=O)N/N=C/c1ccc2ccccc2c1O,i,-7.62*,i,i,i,i,/,TRPC4 sel inh 2=i;TRPC4 spec=27.0%*;HEK293 MPD ctr 2-1=-47.0%*;HEK293 MPD ctr-1=19.0%*
CCc1nnc(NC(=O)CC23CC4CC(CC(Br)(C4)C2)C3)s1,i,i,i,i,i,/,/,
Clc1ccc(-c2cn(-c3ccccc3)c3[n+]2CCS3)cc1,i,-7.36*,i,i,i,47.5%*,i,HEK293 MPD ctr-2=-95.5%*;HEK293 MPD ctr 2-2=58.0%*;TRPC4 ctr mod=-16.5%*;TRPC4/MOR inh 2=i
O=c1cc(C(F)(F)F)[nH]c2ccc(OC(F)(F)F)cc12,i,-7.12*,i,i,i,103.9%*,/,TRPC4 sel inh 2=i;TRPC4 spec=23.4%*;HEK293 MPD ctr 2-1=21.5%*;HEK293 MPD ctr-1=13.2%*
Cc1c(Cl)cccc1NC(=S)NCCc1ccc(C(F)(F)F)cc1,i,i,i,i,i,/,/,
Cc1cc(C(C)(C)C)oc1C(=O)OCC(=O)NC1CCCCC1,i,-5.35*,i,i,i,53.0%*,/,HEK293 MPD ctr-2=i;HEK293 MPD ctr 2-2=i;TRPC4 ctr mod=25.5%*;TRPC4/MOR inh 2=i
CN(C)CC/C=C1\c2ccccc2COc2ccccc21,i,i,i,i,i,/,/,
CN1CCN(CCCN2c3ccccc3Sc3ccc(Cl)cc32)CC1,i,i,i,i,i,/,/,
COc1ccc(N(CC(=O)Nc2cc(Cl)ccc2C)S(=O)(=O)c2c(C)n[nH]c2C)cc1,i,i,i,i,i,/,/,
CCC(C)(C)n1nnnc1C(c1ccc(F)cc1)N1CCN(C(=O)c2ccco2)CC1 (stereo not drawn),i,-5.47*,i,i,i,i,/,HEK293 MPD ctr-2=123.5%*;HEK293 MPD ctr 2-2=i;TRPC4 ctr mod=28.0%*;TRPC4/MOR inh 2=34.5%*
CC(C)[C@H](Nc1ccc(C(F)(F)F)cc1[N+](=O)[O-])C(=O)O,i,i,i,i,i,/,/,
Oc1ccc(Cl)cc1Nc1nc(NCC2CCCO2)c2ccccc2n1 (stereo not drawn),i,i,i,i,i,/,/,
COc1ccc(-c2noc(N3CCC(C(=O)Nc4ccccc4OC)CC3)n2)cc1,i,i,i,i,i,/,/,
O=C(CCNC(=O)N1CCn2c1nc1ccccc12)NCc1ccc(F)cc1,i,i,i,i,i,/,/,
COc1ccc(-c2nnc(N(C)C(=O)c3cccnc3)s2)cc1,i,-5.21*,i,i,i,i,i,HEK293 MPD ctr-2=i;HEK293 MPD ctr 2-2=i;TRPC4 ctr mod=i;TRPC4/MOR inh 2=i
COc1ccc(C2/C(=C(\O)c3ccc4c(c3)OCCO4)C(=O)C(=O)N2Cc2cccnc2)cc1 (stereo not drawn),i,i,i,i,i,/,/,
CCCCC(O)(c1ccc(F)cc1)C(CN1CCOCC1)c1ccc(Cl)cc1 (stereo not drawn),i,i,i,i,i,/,/,
O=c1c2ccccc2oc2ccc(C#CC3(O)CCCCC3)cc12,i,i,i,i,i,/,/,
Cc1ccc(O)c(Sc2cc(C)ccc2O)c1,i,-8.44*,i,-6*,i,70.9%*,i,TRPC4 sel inh 2=i;TRPC4 spec=-13.4%*;HEK293 MPD ctr 2-1=i;HEK293 MPD ctr-1=-141.0%*
CCN(CC)CCNC(=O)c1[nH]c2ccc(OCc3ccccc3)cc2c1C,i,-7.48*,i,i,i,55.0%*,/,HEK293 MPD ctr-2=i;HEK293 MPD ctr 2-2=i;TRPC4 ctr mod=i;TRPC4/MOR inh 2=37.5%*
CCC1(CC)C(=O)C2=C3C1[C@H](C(=O)OC)CC(C(=O)OC)C[C@H]3[C@H]1C(=O)N(c3ccccc3)C(=O)[C@H]1[C@H]2C (stereo partly drawn),i,i,i,i,i,/,/,
SMILES,TRPC4 PAM,TRPC6 inhibitor,TRPC4 agonist,TRPC4 inh,TRPC6 activator,TRPC6 inh conf,TRPC6 act conf,others
Cc1ccc(S(=O)(=O)NNC(=O)C2CCN(Cc3ccccc3)CC2)cc1,i,-14.6*,i,i,i,83.5%*,i,TRPC4 sel inh 2=i;TRPC4 spec=i;HEK293 MPD ctr 2-1=-14.5%*;HEK293 MPD ctr-1=0.1%*
CCc1c(C)c(C#N)c2nc3ccccc3n2c1NCCN(C)C,i,-9.47*,i,i,i,77.5%*,i,HEK293 MPD ctr-2=-85.0%*;HEK293 MPD ctr 2-2=112.5%*;TRPC4 ctr mod=-18.0%*;TRPC4/MOR inh 2=75.5%*
CCCCCCN1C=CC(=C2C(=O)c3ccccc3C2=O)C=C1,i,i,i,i,i,/,/,
O=C(c1noc2c1CSc1ccccc1-2)N1CCN(c2ccc(Cl)cc2)CC1,i,i,i,i,i,/,/,
CN(C)C=Nc1ncc2c3ccccc3n(CCN(C)C)c2c1C#N,i,-7.03*,i,i,i,i,i,TRPC4 sel inh 2=53.5%*;TRPC4 spec=-16.5%*;HEK293 MPD ctr 2-1=i;HEK293 MPD ctr-1=-231.5%*
N=c1c(C(=O)NC2CCCCC2)cc2c(=O)n3ccccc3nc2n1Cc1cccnc1,i,-5.49*,i,i,i,36.5%*,i,HEK293 MPD ctr-2=-84.5%*;HEK293 MPD ctr 2-2=i;TRPC4 ctr mod=-23.5%*;TRPC4/MOR inh 2=30.5%*
